Reference: ChEMBL document CHEMBL1124806, “Synthesis of quaternary amine ether lipids and evaluation of neoplastic cell growth inhibitory properties” (J Med Chem, 1990)

What was measured:
HL-60 [1] = assay: Inhibition of neoplastic cell proliferation in the HL-60 human promyelocytic leukemia cells; assay type: functional; conditions: read-out: ID50 (the source's name)
Method in brief: (§1)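 HL-60 cells are kept in RPMI 1640 with 10% FBS and 2 mM glutamine under 5% CO2. They are seeded at 5 × 10^5 cells/mL with a range of lipid concentrations, diluted into medium from 1 mg/mL ethanol stocks. After 48 h, viable cells are counted by hemocytometer with trypan blue. ID50 values are averaged, and SD is taken from the averaged ID50s.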

HL-60 [2] = assay: Inhibition of neoplastic cell proliferation with the HL-60 human promyelocytic leukemia cells; assay type: functional; conditions: read-out: ID50 (the source's name); method in brief: as §1
Protein kinase C (PKC) = assay: Inhibition of Protein Kinase C (PKC) isolated from HL-60 human promyelocytic leukemia cells; assay type: cell-free
Method in brief: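 Partially purified PKC from HL-60 cells, pH 7.5, in 25 mM Tris, 10 mM MgCl2, 0.1 mM CaCl2, 40 μg/mL histone, 20 μg/mL phosphatidylserine, 2.5 μM OAG, and 10 μM ATP with [γ-32P]ATP. Analogue in ethanol is added before the enzyme starts the reaction, with a 0.1% ethanol control. The reaction runs 20 min at 30 °C and is stopped with BSA and ice-cold 25% TCA. Filter-bound 32P-histone is counted; duplicates.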

SMILES	IC50 (HL-60 [1]) [nM]	IC50 (HL-60 [2]) [µM]	IC50 (Protein kinase C (PKC)) [µM]
CCCCCCCCCCCCCCCCOCC(C[n+]1ccccc1)OCC (stereo unspecified)	1010		
CCCCCCCCCCCCCCCCSCC(C[N+](C)(C)CCO)OC (stereo unspecified)		4.66	
CCCCCCCCCCCCCCCCCCSCC(C[N+](C)(C)CCCO)OC.[I-] (stereo unspecified)	3350		5
CCCCCCCCCCCCCCCCOCC(C[N+](C)(C)C)OC.[Br-] (stereo unspecified)	1590		> 40
CCCCCCCCCCCCCCCCCC1OCC(COCCCC[N+](C)(C)C)O1 (stereo unspecified)	2820		
CCCCCCCCCCCCCCCCCC1OCC(C[N+](C)(C)CCCO)O1.[Br-] (stereo unspecified)	6470		13
CCCCCCCCCCCCCCCCOCCC[n+]1ccccc1.[Br-]	820		> 40
CCCCCCCCCCCCCCCCOCC(C[N+]1(C)CCC(O)CC1)OCC (stereo unspecified)	2720		
CCCCCCCCCCCCCCCCOCC(COCCCCCCCCCC[N+](C)(C)C)OC (stereo unspecified)	3790		
CC1(C)OCC(C[N+](C)(C)CCO)O1 (stereo unspecified)	> 10000		
CCCCCCCCCCCCCCCCOCC(COCCCC[n+]1ccccc1)OCC (stereo unspecified)	780		
CCCCCCCCCCCCCCCCCCOCC(COP(=O)([O-])OCC[N+](C)(C)C)OC (stereo unspecified) [EDELFOSINE]	2010		12

Second part, the compound after the results:

IC50 (HL-60 [1]) [nM]	IC50 (HL-60 [2]) [µM]	IC50 (Protein kinase C (PKC)) [µM]	SMILES
2200		25	CCCCCCCCCCCCCCCCSCC(C[N+](C)(C)C)OC.[Br-] (stereo unspecified)
	3.72		CCCCCCCCCCCCCCCCSCC(C[N+](C)(C)CCO)OCC (stereo unspecified)
1850		31	CCCCCCCCCCCCCCCCOCC(COCC[N+](C)(C)C)OC.[Br-] (stereo unspecified)
1560			CCCCCCCCCCCCCCCCOCCCOCCCC[N+](C)(C)C
1610		> 40	CCCCCCCCCCCCCCCCOCCC[N+](C)(C)C.[Br-]
1260			CCCCCCCCCCCCCCCCCCOCC(COCCCC[N+](C)(C)C)OCC (stereo unspecified)
680			CCCCCCCCCCCCCCCCOCC(C[N+](CC)(CC)CC)OCC (stereo unspecified)
	2.95		CCCCCCCCCCCCCCCCSCC(C[N+](C)(C)CCCO)OCC (stereo unspecified)
1860		> 40	CCCCCCCCCCCCCCCCOCC(COCCCC[N+](C)(C)C)OCC.[Br-] (stereo unspecified)
1830			CCCCCCCCCCCCCCCCSCC(COCCCC[N+](C)(C)C)OCC (stereo unspecified)
1750		> 40	CCCCCCCCCCCCCCCCOCC(COCCCCCC[N+](C)(C)C)OC.[Br-] (stereo unspecified)
2300		> 40	CCCCCCCCCCCCCCCCOCC(COCCCC[N+](C)(C)C)OC.[Br-] (stereo unspecified)
1200			CCCCCCCCCCCCCCCCOCC(COCCC[N+](C)(C)C)OC (stereo unspecified)
